High-throughput results: PubChem BioAssay, several laboratories
Tb hexokinase: blocks Trypanosoma brucei hexokinase 1 activity | recombinant TbHK1, G6PDH-coupled NADH A340 | inhibition, % at 10 µM | 0.11% of 220,000 active;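 active = inhibition of 50% or more in the single-dose primary screen; inactive = inhibition below 50%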
p97 inhibitor: inhibitors of human p97 ATPase | P55072 | 0.42% of 220,000 active | inhibition, % at 8 µM | recombinant p97 ATPase, Kinase-Glo ATP luminescence, 3 h | AID 1481; in the data active = inhibition above about 15%
Target sequence (P55072 whole entry, looked up): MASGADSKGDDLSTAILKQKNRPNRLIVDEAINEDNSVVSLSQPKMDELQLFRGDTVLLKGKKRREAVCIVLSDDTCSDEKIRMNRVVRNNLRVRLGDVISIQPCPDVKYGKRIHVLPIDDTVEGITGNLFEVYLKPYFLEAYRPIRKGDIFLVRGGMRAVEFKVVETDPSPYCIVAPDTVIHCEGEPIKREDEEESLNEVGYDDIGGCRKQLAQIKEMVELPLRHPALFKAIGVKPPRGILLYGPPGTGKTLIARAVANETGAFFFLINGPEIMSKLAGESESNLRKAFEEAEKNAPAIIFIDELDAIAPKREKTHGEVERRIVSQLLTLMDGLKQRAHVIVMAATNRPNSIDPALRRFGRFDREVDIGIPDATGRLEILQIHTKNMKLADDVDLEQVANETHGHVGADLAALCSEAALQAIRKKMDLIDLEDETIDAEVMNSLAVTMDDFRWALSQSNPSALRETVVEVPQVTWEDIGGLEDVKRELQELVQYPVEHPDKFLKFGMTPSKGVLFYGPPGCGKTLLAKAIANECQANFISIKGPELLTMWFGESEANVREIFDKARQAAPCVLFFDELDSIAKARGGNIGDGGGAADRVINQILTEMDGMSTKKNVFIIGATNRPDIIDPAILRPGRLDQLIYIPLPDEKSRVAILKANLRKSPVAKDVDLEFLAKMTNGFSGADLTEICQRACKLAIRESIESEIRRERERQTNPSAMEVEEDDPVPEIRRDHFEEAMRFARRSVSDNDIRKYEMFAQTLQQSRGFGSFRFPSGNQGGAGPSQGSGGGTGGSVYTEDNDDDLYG
G6PDH counter: inhibits Leuconostoc G6PDH, flagging false hits in G6PDH-based assays. Purified L. mesenteroides G6PDH, diaphorase/resazurin coupled fluorescence, 45 min. inhibition, % at 5 µM. 0.12% of 200,000 active. AID 1020; in the data active = inhibition above about 50%
PMI act satM6P: activators of human phosphomannose isomerase at near-saturating mannose 6-phosphate; coupled PMI enzyme assay, resazurin fluorescence, 20 min; hits give high values; 1 = untreated enzyme, 0 = substrate-free blank; activation factor at 20 µM; 0.34% of 190,000 active; AID 1216;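 active = activation factor of 2 or more at 20 µM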
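Test system: human phosphomannose isomerase with PGI, G6PDH, diaphorase coupling enzymes; Amount: PMI at 15 ng/mL final; Reagent: Mannose-6-phosphate 1.0 mM (near-saturating) plus 0.22 mM NADP+; Timing: 20 min, room temperature; Technique: resorufin fluorescence at Ex 544/Em 590 nm; Dosing: 20 µM single dose.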
PMI activator: increases human mannose-6-phosphate isomerase activity; P34949; purified human PMI, coupled resazurin fluorescence, 20 min; hits give high values; 1 = vehicle control, 0 substrate-free wells; activation factor at 20 µM; 0.005% of 190,000 active;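 active = activation factor of 2 or more at 20 µM, relative to plate controls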
DTT redox prof: compounds producing H2O2 with reducing agent – biochemical, NIH compound library profiling, artefact control for MLSCN library redox annotation, primary screen | DTT-dependent redox cycling H2O2, phenol red/HRP absorbance; 100% = 100 µM peroxide control, 0% = buffer | 0.03% of 200,000 active | activation, % at 10 µM | AID 878;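 active = activation of at least 50% relative to the plate's high and low controls in the primary single-dose screen; inactive = activation below 50%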;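 also: compound incubated with DTT at 0.8 mM final as the reducing agent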
A number is an active result. Shown are actives, neighbours in structure and some others; about 0.91% of the full set was active somewhere.

`O=C(CCCC(=O)NNC(=O)Nc1ccccc1)NNC(=O)Nc1ccccc1` gave Tb hexokinase inactive, p97 inhibitor inactive, G6PDH counter inactive, PMI act satM6P inactive, PMI activator inactive and DTT redox prof inactive.
For O=C(CCN1C(=O)C2C3C=CC(C3)C2C1=O)NCCN1CCCc2ccccc21 (stereo not given) the results were Tb hexokinase inactive, p97 inhibitor inactive, G6PDH counter inactive, PMI act satM6P 2.1, PMI activator inactive and DTT redox prof inactive.
Screening CCc1ccc(S(=O)(=O)/N=C2\C=CC(=O)c3ccccc32)cc1 returned Tb hexokinase inactive, p97 inhibitor inactive, G6PDH counter inactive, PMI act satM6P inactive, PMI activator inactive and DTT redox prof inactive.
Screening O=C(Cn1c(-c2ccccc2)noc1=O)Nc1ccc(S(=O)(=O)N2CCOCC2)cc1 returned Tb hexokinase inactive, p97 inhibitor inactive, G6PDH counter inactive, PMI act satM6P inactive, PMI activator inactive and DTT redox prof inactive.
For NC(=O)CN1CCOCCN(CC(N)=O)CCOCC1 the results were G6PDH counter 56, PMI act satM6P inactive and PMI activator inactive.
For Oc1ccc(/C=N/N2CCOCC2)c(O)c1O the results were Tb hexokinase inactive, p97 inhibitor inactive, G6PDH counter 52, PMI act satM6P inactive, PMI activator inactive and DTT redox prof inactive.
Screening CC1(CCc2ccccc2)NC(=S)N(c2ccc(Cl)cc2)N1 (stereo not given) returned Tb hexokinase inactive, p97 inhibitor inactive, G6PDH counter inactive, PMI act satM6P 2.7, PMI activator inactive and DTT redox prof inactive.
Fc1cccc(NC(=S)NNc2c3ccccc3nc3ccccc23)c1 was read as Tb hexokinase inactive, p97 inhibitor inactive, G6PDH counter inactive, PMI act satM6P 2.1, PMI activator inactive and DTT redox prof inactive.
C/C(=N\NC(N)=O)c1ccc(-n2ccnc2)cc1 was read as Tb hexokinase inactive, p97 inhibitor inactive, G6PDH counter inactive, PMI act satM6P inactive, PMI activator inactive and DTT redox prof inactive.
O=C(NC(=S)Nc1nc(-c2ccc(Br)cc2)cs1)c1cccnc1 was read as Tb hexokinase inactive, p97 inhibitor inactive, G6PDH counter inactive, PMI act satM6P 2.5, PMI activator inactive and DTT redox prof inactive.
Screening NC(=S)N/N=C/c1ccccc1O returned Tb hexokinase inactive and p97 inhibitor inactive.
Screening CC(C)=C1C(=O)NN(c2ccc(F)c(Cl)c2)C1=O returned Tb hexokinase inactive, p97 inhibitor 20, G6PDH counter inactive, PMI act satM6P inactive, PMI activator inactive and DTT redox prof inactive.
`N#C/C(=C\c1coc2ccc(O)cc2c1=O)C(=O)Nc1nc2ccccc2s1` gave Tb hexokinase inactive and p97 inhibitor 43.
`Oc1ccc(C=Nc2cccc3ncccc23)c(O)c1` gave Tb hexokinase inactive, p97 inhibitor inactive, G6PDH counter inactive, PMI act satM6P inactive, PMI activator inactive and DTT redox prof inactive.
For CSCCC1Nc2ccc(S(=O)(=O)N3CCOCC3)cc2NC1=O (stereo not given) the results were Tb hexokinase inactive, p97 inhibitor inactive, G6PDH counter inactive, PMI act satM6P 2.6, PMI activator inactive and DTT redox prof inactive.
N=c1sc2ccccc2n1-c1ccccc1 was read as Tb hexokinase inactive, p97 inhibitor inactive, G6PDH counter inactive, PMI act satM6P inactive, PMI activator inactive and DTT redox prof inactive.
`Oc1ccc(C=Nc2ccc3ncccc3c2)c(O)c1` gave Tb hexokinase inactive, p97 inhibitor inactive, G6PDH counter 56, PMI act satM6P inactive, PMI activator inactive and DTT redox prof inactive.
For O=C(CN1C(=O)C2C3C=CC(C3)C2C1=O)NCCN1CCCc2ccccc21 (stereo not given) the results were Tb hexokinase inactive, p97 inhibitor inactive, G6PDH counter inactive, PMI act satM6P 2.1, PMI activator inactive and DTT redox prof inactive.
For O=C(N/N=C/c1ccccc1[N+](=O)[O-])C(=O)N1CCCC1 the results were Tb hexokinase inactive, p97 inhibitor inactive, G6PDH counter inactive, PMI act satM6P inactive, PMI activator inactive and DTT redox prof inactive.
For CC(=O)/C(=N/Nc1ccccc1)Sc1nnc(CCc2ccccc2)n1-c1ccccc1 the results were Tb hexokinase inactive, p97 inhibitor inactive, G6PDH counter inactive, PMI act satM6P inactive, PMI activator inactive and DTT redox prof inactive.
Cc1cc(=O)n2[nH]c(C)c(-c3ccccc3)c2n1 was read as Tb hexokinase inactive, p97 inhibitor inactive, G6PDH counter inactive, PMI act satM6P inactive, PMI activator inactive and DTT redox prof inactive.
CC1CCCC(C)N1/N=C/c1ccc(C#N)cc1 (stereo not given) was read as Tb hexokinase inactive, p97 inhibitor inactive, G6PDH counter inactive, PMI act satM6P inactive, PMI activator inactive and DTT redox prof inactive.
Screening Cc1ccc(NC(=O)/C(C#N)=N/Nc2ccc(C(=O)O)cc2)c(C)c1 returned Tb hexokinase inactive and p97 inhibitor inactive.
`CC(=O)/C(=N\Nc1ccc(Cl)cc1)Sc1nnc(-c2ccccc2)n1-c1ccccc1` gave Tb hexokinase inactive, p97 inhibitor inactive, G6PDH counter inactive, PMI act satM6P 2, PMI activator inactive and DTT redox prof inactive.
For O=C(Cc1ccccc1)Nc1cccc(N2C(=O)C=CC2=O)c1 the results were Tb hexokinase inactive, p97 inhibitor inactive, G6PDH counter inactive, PMI act satM6P 2.1, PMI activator inactive and DTT redox prof inactive.
Screening Cc1[nH][nH]c(=O)c1C(c1ccc(-c2ccc(Cl)cc2Cl)o1)c1c(C)[nH][nH]c1=O returned Tb hexokinase inactive, p97 inhibitor 20, G6PDH counter inactive, PMI act satM6P inactive, PMI activator inactive and DTT redox prof inactive.
Screening Cc1ccc(/C=N/Nc2nc(N3CCOCC3)nc(N3CCOCC3)n2)o1 returned Tb hexokinase inactive, p97 inhibitor inactive, G6PDH counter inactive, PMI act satM6P inactive, PMI activator inactive and DTT redox prof inactive.
Screening CCOC(=O)C1(C)/C(=N/Nc2cccc(Cl)c2)C(=O)C(=O)N1c1ccccc1 (stereo not given) returned Tb hexokinase inactive, p97 inhibitor inactive, G6PDH counter inactive, PMI act satM6P 2.3, PMI activator inactive and DTT redox prof inactive.
Screening COc1cc(/C=N/Nc2ccc(Cl)cc2)ccc1OC(=O)c1cccs1 returned Tb hexokinase inactive, p97 inhibitor inactive, G6PDH counter inactive, PMI act satM6P 2.3, PMI activator inactive and DTT redox prof inactive.
Screening COc1ccc(C(=O)NC(=S)Nc2ccc3oc(=O)ccc3c2)cc1OC returned Tb hexokinase inactive, p97 inhibitor inactive, G6PDH counter inactive, PMI act satM6P inactive, PMI activator inactive and DTT redox prof inactive.
O=[N+]([O-])c1cc(Cl)c(O)c2ncccc12 was read as Tb hexokinase inactive, p97 inhibitor inactive, G6PDH counter 59, PMI act satM6P inactive, PMI activator inactive and DTT redox prof inactive.
Screening Cc1cc(=O)[nH]c(N/N=C/c2cn(CCC#N)nc2-c2ccccc2)n1 returned Tb hexokinase inactive, p97 inhibitor inactive, G6PDH counter inactive, PMI act satM6P inactive, PMI activator inactive and DTT redox prof inactive.
